Measurements pooled from the literature.
Each line is one published result; the experiments were not run side by side.

| Structure (SMILES) | test system | conditions | Cmax |
| --- | --- | --- | --- |
| O=C1CCC(N2Cc3cc(C4CCN(Cc5ccccc5)CC4)ccc3C2=O)C(=O)N1 (centres unmarked) | male CD-1 mouse, plasma | oral, 3 mg/kg | 273 ng/mL |
| NCc1cc2c(cc1F)C(=O)N(C1CCC(=O)NC1=O)C2 (centres unmarked) | male CD-1 mouse, plasma | oral, 10 mg/kg | 97.2 ng/mL |
| OCc1nc2ccc(NCc3ccc(C(F)(F)F)cc3)cc2[nH]1 | male BALB/c mouse, plasma | oral, 10 mg/kg | 1790 ng/mL |
| C=CCn1c(=O)c2cnc(Nc3ccc(N4CCN(C)CC4)cc3)nc2n1-c1ccc2c(n1)[C@@](O)(CC)CC2 | mouse, plasma | oral, 60 mg/kg | 10.5 µM |
| Cc1nc2ccc(OCc3ccc(C(F)(F)F)cc3)cc2[nH]1 | male BALB/c mouse, plasma | intravenous, 1 mg/kg | 4540 ng/mL |
| CC(C)(C)c1sc2ncnc(Oc3c(F)cccc3OC(F)(F)F)c2c1-c1ccc(Cl)cc1 | mouse, plasma | oral, 30 mg/kg, single dose | 10300 ng/mL |
| COC1=CC(c2ccc[nH]2)=N/C1=C\c1cc(Cc2ccc(OC(F)(F)F)cc2)c(C)[nH]1.Cl | male CD-1 mouse, plasma | oral, 40 mg/kg, single dose | 161 ng/mL |
| NCc1ccc(-c2nn(Cc3ccccc3)c3ccccc23)o1 | male CD-1 mouse, plasma | intraperitoneal, 30 mg/kg | 4030 ng/mL |
| CCOC(=O)c1c(NC(=O)CNC(C)C)sc2c1CCCCC2 | male mouse, plasma | intraperitoneal, 100 mg/kg, single dose | 6340 ng/mL |
| Cc1ncsc1-c1ccc([C@H](CC(=O)N2CCN(c3ccc(C#Cc4ccc(C(=O)N5CCC(n6cc(-c7ccc8c(c7)CCN8C(=O)Cc7cccc(OC(F)(F)F)c7)c7c(N)ncnc76)CC5)cc4)cn3)CC2)NC(=O)[C@@H]2C[C@@H](O)CN2C(=O)[C@@H](NC(=O)C2(F)CC2)C(C)(C)C)cc1 | male C57BL/6 mouse, plasma | intravenous, 1 mg/kg | 19600 ng/mL |
| COC1=CC(c2ccc[nH]2)=N/C1=C\c1[nH]c(Cc2ccc(OC(F)(F)F)cc2)cc1Cc1ccc(OC(F)(F)F)cc1 | male CD-1 mouse, plasma | oral, 40 mg/kg, single dose | 3950 ng/mL |
| NCc1ccc(-c2nn(Cc3ccncc3)c3ccccc23)o1 | male CD-1 mouse, plasma | oral, 10 mg/kg | 168 ng/mL |
| COc1cccc2c(N3CCC(CCP(=O)(O)O)CC3)ncnc12 | female BALB/c mouse, serum | subcutaneous, 50 mg/kg, tumour-bearing | 23000 ng/mL |
| Cc1ccc(OCC(=O)N[C@@H](Cc2c[nH]c3ccccc23)C(=O)OC(C)C)cc1 | male Sprague-Dawley mouse, plasma | oral, 20 mg/kg | 2560 ng/mL |
| C[C@@H](CN1CCC(n2c(=O)[nH]c3cc(Cl)ccc32)CC1)NC(=O)c1ccc2ccccc2c1 | male CD-1 mouse, brain | intravenous, 1 mg/kg, single dose | 0.236 ng/mL |
| Cc1ncsc1-c1ccc([C@H](C)NC(=O)[C@@H]2C[C@@H](O)CN2C(=O)[C@@H](NC(=O)CCc2ccc(C#Cc3ccc(C(=O)NCCCn4cc(-c5ccc6c(c5)CCN6C(=O)Cc5cccc(OC(F)(F)F)c5)c5c(N)ncnc54)cc3)cn2)C(C)(C)C)cc1 | male C57BL/6 mouse, plasma | intravenous, 1 mg/kg | 11900 ng/mL |
| Cc1cc(-c2ccnc3[nH]cc(F)c23)cc(F)c1[C@@]1(O)[C@H](C)CN(C2CCS(=O)(=O)CC2)C[C@@H]1C | male CD-1 mouse, plasma | oral, 3 mg/kg | 750 ng/mL |
| OCc1ccc(-c2nn(Cc3ccccc3)c3ccccc23)o1 | male CD-1 mouse, plasma | intraperitoneal, 30 mg/kg | 5540 ng/mL |
| CN(C)C(=O)c1cc2cnc(Nc3ccc(-c4ccc5c(=O)cc(N6CCOCC6)oc5c4)cc3)nc2n1C1CCCC1 | BALB/c mouse, plasma | oral, 20 mg/kg | 1440 ng/mL |
| Cc1cc(-c2ccnc3[nH]cc(F)c23)cc(F)c1[C@@]1(O)[C@H](C)CN(C(=O)CN)C[C@@H]1C | male CD-1 mouse, plasma | intravenous, 1 mg/kg | 1980 ng/mL |
